Screens as filed in PubChem.
Shown are actives, neighbours in structure and some others; about 1.9% of the full set was active somewhere.
proCasp3 act = activates human procaspase-3; recombinant procaspase-3 D3A, Ac-DEVD-pNA absorbance 405 nm; actives 0.11% (n = 330,000); P42574; activation, % at 8.5 µM; AID 463141;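 active = activation above the mean of all tested compounds plus 3 SD, cut at about 21% in these data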;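 also: 0% = DMSO alone and 100% = DMSO wells spiked with extra 5 µM PC-3 D3A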
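Test system: Procaspase-3 D3A mutant; medium: Zinc-free HEPES/NaCl buffer with 0.01% Triton X-100 at pH 7.4; reagent: DEVD-pNA substrate; doses: one concentration, 8.5 µM nominal, 0.8% DMSO; times: 1 h preincubation plus 2 h reaction at 25 °C; signal: Epi-absorbance at 405 nm of released p-nitroaniline, 0 and 120 min; replicates: singlicate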
sPLA2-III inh = Blocks human group III sPLA2 activity; Q9NZ20; QFRET BODIPY PC-A2 liposome hydrolysis, fluorescence; inhibition, % at 12.2 µM; actives 0.56% (n = 370,000); AID 743126;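 active = inhibition above mean plus 3 SD of compounds lying within the high and low control bounds, cut at about 19% in these data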;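 also: 0% = median of test compound wells and 100% = no enzyme DMSO wells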
Arrestin-AP2 inh = inhibitors of human beta-arrestin and AP2 interaction | actives 0.31% (n = 340,000) | AID 504490 | FITC-arrestin peptide / GST-AP2 beads, flow cytometry; AP2 beta2 appendage carries R879A mutation | inhibition, % at 10 µM;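 active = inhibition above a set limit, near 3 SD of compounds lacking own fluorescence, cut at about 54% in these data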;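 also: plate controls were DMSO wells for no effect and 5 µM unlabelled arrestin peptide for full effect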
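System: GST-AP2 R879A bound to glutathione beads, E. coli-expressed. Also added: 50 nM FITC-arrestin peptide. Schedule: compound with beads 12 min RT, then probe 1 h RT. Signal: bead flow cytometry, FITC channel. Read-out basis: percent response.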
procasp7 counter = activates human procaspase-7, counter-screen for procaspase-3 activators | P55210 | activation, % at 8.5 µM | actives 0.093% (n = 330,000) | recombinant procaspase-7, Ac-DEVD-pNA absorbance 405 nm; D23A/D198A/D206A triple mutant, cannot self-cleave; scale: DMSO 0, 5 µM enzyme 100;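 active = percent activation above the screen-wide mean plus 3 SD, cut at about 25% in these data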
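Test system: Procaspase-7 triple mutant (PC-7 D3A). Also added: Ac-DEVD-pNA substrate, 400 µM as added. Schedule: 1 h enzyme–compound preincubation and 2 h substrate reaction, both 25 °C. Signal: p-Nitroaniline absorbance at 405 nm, read at 0 and 120 min. Control set: low DMSO alone, high DMSO plus 5 µM PC-7.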
PLCb3 inh = blocks human PLC-beta3 enzyme activity | Purified PLC-beta3, fluorogenic substrate, fluorescence | actives 0.18% (n = 370,000) | inhibition, % at 12.2 µM; in the data active = inhibition above about 11%;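 also: 0% = median of compound wells on plate and 100% = full blocker control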
PLCg1 inh = blocks human PLC-gamma1 enzyme activity; purified PLC-gamma1, fluorogenic substrate, fluorescence; inhibition, % at 12.2 µM; actives 0.84% (n = 370,000); AID 720700
Target sequence (P19174 whole entry, looked up): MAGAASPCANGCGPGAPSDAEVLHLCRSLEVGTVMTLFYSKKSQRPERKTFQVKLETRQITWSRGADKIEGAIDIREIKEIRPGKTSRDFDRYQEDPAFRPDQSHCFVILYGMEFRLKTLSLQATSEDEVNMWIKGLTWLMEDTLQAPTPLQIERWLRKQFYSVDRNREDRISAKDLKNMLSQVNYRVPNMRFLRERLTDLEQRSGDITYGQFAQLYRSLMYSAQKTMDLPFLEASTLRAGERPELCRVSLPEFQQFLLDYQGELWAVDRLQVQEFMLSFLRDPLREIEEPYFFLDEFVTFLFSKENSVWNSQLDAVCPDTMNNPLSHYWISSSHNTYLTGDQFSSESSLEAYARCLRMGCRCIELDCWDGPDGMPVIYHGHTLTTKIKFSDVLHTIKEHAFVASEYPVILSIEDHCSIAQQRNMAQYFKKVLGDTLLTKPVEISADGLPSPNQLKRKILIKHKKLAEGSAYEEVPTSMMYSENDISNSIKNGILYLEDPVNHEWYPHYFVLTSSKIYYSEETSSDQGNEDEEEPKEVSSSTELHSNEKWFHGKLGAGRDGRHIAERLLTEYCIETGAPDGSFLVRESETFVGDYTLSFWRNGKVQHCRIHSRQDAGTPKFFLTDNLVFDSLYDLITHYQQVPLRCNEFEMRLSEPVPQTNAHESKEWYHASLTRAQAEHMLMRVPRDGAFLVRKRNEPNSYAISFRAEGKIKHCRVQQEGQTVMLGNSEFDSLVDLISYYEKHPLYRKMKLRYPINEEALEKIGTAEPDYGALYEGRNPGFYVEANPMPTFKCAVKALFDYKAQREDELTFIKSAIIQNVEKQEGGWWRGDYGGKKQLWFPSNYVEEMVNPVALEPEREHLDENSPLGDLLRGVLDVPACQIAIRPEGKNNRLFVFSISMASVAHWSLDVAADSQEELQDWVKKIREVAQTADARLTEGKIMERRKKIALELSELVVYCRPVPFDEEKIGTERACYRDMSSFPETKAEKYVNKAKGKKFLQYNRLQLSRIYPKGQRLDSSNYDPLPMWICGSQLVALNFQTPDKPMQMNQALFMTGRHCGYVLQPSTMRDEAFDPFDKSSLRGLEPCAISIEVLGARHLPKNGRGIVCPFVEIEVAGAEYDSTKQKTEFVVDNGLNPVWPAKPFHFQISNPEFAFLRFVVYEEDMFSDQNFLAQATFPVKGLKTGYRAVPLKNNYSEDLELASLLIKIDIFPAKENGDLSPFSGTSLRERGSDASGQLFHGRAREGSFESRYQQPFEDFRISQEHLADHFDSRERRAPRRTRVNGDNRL
PLCgamma1 ctr = counter-screen for PLC-beta3 inhibitors: inhibitors of human PLC-gamma1 | purified PLC-gamma1, fluorogenic substrate, fluorescence | shares compounds with PLCg1 inh | actives 3.1% (n = 3,300) | inhibition, % at 12.3 µM
PLCb3 confirm = confirmation of human PLC-beta3 inhibitors | shares compounds with PLCg1 inh | purified PLC-beta3, fluorogenic substrate fluorescence | inhibition, % at 12.3 µM | actives 1% (n = 3,300) | AID 743261; in the data active = inhibition above about 11%
The depositor's hits bear a star; i = inactive; / = not tested or not shown. Rule as the data show it, unless noted: active = inhibition above about 9.5%; inactive = the rest.

SMILES	proCasp3 act	sPLA2-III inh	Arrestin-AP2 inh	procasp7 counter	PLCb3 inh	PLCg1 inh	PLCgamma1 ctr	PLCb3 confirm
CC(=O)N1CCN(c2ccc(NC(=S)NC(=O)c3ccc(C)c([N+](=O)[O-])c3)cc2)CC1	-4	8	-13	-3	-6	6	/	/
O=C(O)C12CC3CC(C1)CC(n1ncc(NCc4ccco4)c(Cl)c1=O)(C3)C2	-1	0	-12	-5	-7	0	/	/
COc1cccc(C(=O)Nc2cccc3ccccc23)c1	/	-2	-16	/	3	15*	3	2
O=C(NC(=S)NNC(=O)c1ccco1)c1ccc(Br)cc1	-3	14	-4	-15	-7	-1	/	/
CC1(C)OC2OC(COC(=O)c3ccc([N+](=O)[O-])cc3)C3OC(C)(C)OC3C2O1 (stereo not given)	-1	-4	2	2	5	11*	-1	1
Cc1c(C(=O)NN)[nH]c2ccc([N+](=O)[O-])cc12	1	-1	4	4	59*	1	-8	-2
N/C(=N\OC(=O)c1ccc2c(c1)OCO2)c1ccncc1	0	7	0	3	-5	13*	-4	-2
Cc1sc2ncn(CC(=O)NCCN3CCOCC3)c(=O)c2c1S(=O)(=O)N1CCC(C)CC1	1	7	1	11	3	11*	-8	-5
COC(=O)[C@]12C[C@H](CC(=O)NCc3ccc(C)o3)C(=O)N(Cc3ccccc3)C1=C[C@H](C1CCCC1)O[C@@H]2C	/	-14	/	/	12*	7	-8	-4
COc1ccc(C(=O)c2[nH]c(N)c(C(N)=O)c2-c2ccc(OC)c(OC)c2)cc1	/	1	/	/	-78	-52	/	/
CC1=NN(c2ccc(C)cc2C)C(=O)C1C(c1ccccc1O)C1C(=O)N(c2ccc(C)cc2C)N=C1C (stereo not given)	-9	-7	17	-14	6	13*	-7	-4
O=S(=O)(c1ccccc1)N(CC(F)(F)F)c1ccc(C(O)(C(F)(F)F)C(F)(F)F)cc1	/	-7	/	/	4	12*	-11	-7
O=C(CCCN1C(=O)/C(=C\c2ccco2)SC1=S)Nc1ccc(O)cc1C(=O)O	-11	-15	2	-23	-25	9.6*	-11	-24
COc1ccc(NC(=O)Nc2cccc(NC(C)=O)c2)c(OC)c1	0	-5	6	-23	-2	-1	/	/
CCOc1ccc(NC(=O)NNC(=O)c2cc3ccccc3cc2O)cc1	-5	14	31	-1	-69	-38	/	/
O=C(NCCNC(=O)c1cc(OCC(F)(F)F)ccc1OCC(F)(F)F)Nc1ccc(OC(F)(F)F)cc1	4	3	2	-1	-2	12*	-7	-3
CCCCNc1ncnc2c1cnn2-c1ccc(C)cc1C	5	4	-63	11	10	11*	-5	0
Cc1ccc(S(=O)(=O)CNC(=S)c2cccc(C)c2)cc1	-9	10	-6	-28	2	0	/	/
CC1CCN(C(=O)c2ccc3c(c2NCCO)C(=O)c2ccccc2C3=O)CC1	8	6	-2	-1	15*	10*	9	8
O=C(NCc1ccccn1)C1CCN(Cc2cnn(-c3ccccc3)c2-n2cccc2)CC1	5	-10	2	5	1	1	/	/
COCCN(C(=O)COC(=O)c1ccccc1Cc1ccccc1)c1c(N)n(Cc2ccccc2)c(=O)[nH]c1=O	2	-22	-2	-7	0	2	/	/
Cc1ccc(C2(C)NC(=O)N(CC(=O)Nc3cc(S(=O)(=O)N4CCOCC4)ccc3C)C2=O)cc1 (stereo not given)	6	-11	5	6	9	10*	-3	2
Nc1c(C(=O)N/N=C/c2ccc([N+](=O)[O-])cc2)cnn1-c1ccccc1	12	5	0	8	-1	10*	5	6
CCOC(=O)N1CCC(NC(=O)C2CCN(C(=O)c3cc4sccc4n3CC)CC2)CC1	0	-5	2	-2	-1	4	/	/
CCC1Sc2ccccc2N(CC(=O)NCCC(C)C)C1=O (stereo not given)	-6	-2	9	-4	3	13*	-7	-2
SMILES	proCasp3 act	sPLA2-III inh	Arrestin-AP2 inh	procasp7 counter	PLCb3 inh	PLCg1 inh	PLCgamma1 ctr	PLCb3 confirm
CC1=C(C(=O)N(C)C)CC(CC(=O)NC2CCCC2)C(=O)N1CCCN1CCCC1=O (stereo not given)	/	15	/	/	-1	0	/	/
COC(=O)C(C(=O)OC)C1OC23CN(S(=O)(=O)c4ccc(C)cc4)C=CC2(C)C3c2ccccc21 (stereo not given)	/	-16	/	/	2	0	/	/
O=C(OCCN1CCN(C2CN(Cc3cn(Cc4cccc(F)c4)nn3)S(=O)(=O)C2)CC1)c1cc2ccccc2o1 (stereo not given)	/	3	/	/	2	1	/	/
CCCCCCCCN1C(=O)[C@@H](CC(=O)NCCCN2CCCC2=O)C[C@@]2(C(=O)OC)C1=C[C@H](COCc1ccccc1)O[C@@H]2C	/	-8	/	/	-2	2	/	/
NC(=O)NCc1ccc(Cl)cc1	0	14	-1	12	2	12*	-4	-7
CCCOc1ccc(C(=O)OCC(=O)c2c(N)n(C)c(=O)n(C)c2=O)cc1OC	-2	1	18	5	-8	-3	/	/
Cc1cc(=O)n2[nH]c(SCc3ccccc3)nc2n1	-3	1	-3	6	2	2	/	/
COc1ccc(NC2CCCN(C(=O)c3cn(C)c4ccccc34)C2)cc1 (stereo not given)	-3	10	5	1	6	5	/	/
Cc1ccc(O)c(NC(=O)CCCC(=O)O)c1	-12	2	9	1	0	-2	/	/
Cc1cccc2nc(-c3ccco3)c(Nc3ccccc3)n12	-4	-1	7	-4	i	-496	/	/
CCOc1cc2c3c(c1)C1(OCCO1)C(=O)N3C(C)(C)CC2C (stereo not given)	-5	-6	-10	-5	2	0	/	/
COc1cccc(C(=O)N(CN2CCCC2=O)c2cccc(Cl)c2)c1	-7	-1	1	-4	6	11*	-2	0
Cc1cc(C)cc(NC(=O)CCNC(=O)c2ccc([N+](=O)[O-])cc2)c1	/	-6	3	/	-3	10*	-8	-6
